Sampled rows, rich in hits. Any-hit rate of the full collection: about 3.5%.
RGS4 inh: inhibitors of human RGS4; AID 463165; HEK293 M3R/RGS4 inducible, Fluo-4 calcium flux; stronger effect = higher value; triggered by carbachol at its EC20; B-score at 10 µM; P49798; 310,000 tested, 0.45% active;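 active = B-score, a plate-corrected calcium signal, over three deviations above library mean, with baseline fluorescence within five deviations of library mean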;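 note: RGS4 expression induced by doxycycline in cells with stable M3 receptor; B-score is computed from the integrated fluorescence ratio over baseline after carbachol; higher B-score means a larger calcium signal and so more RGS4 inhibition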
Target sequence (P49798 whole entry, looked up): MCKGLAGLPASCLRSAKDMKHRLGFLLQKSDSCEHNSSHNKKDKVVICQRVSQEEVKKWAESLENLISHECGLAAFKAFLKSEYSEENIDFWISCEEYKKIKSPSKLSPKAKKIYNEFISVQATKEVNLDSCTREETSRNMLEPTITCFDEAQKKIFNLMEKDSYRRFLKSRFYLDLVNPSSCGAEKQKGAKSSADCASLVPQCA
RGS4 act: RGS4 potentiation or activation. HEK293 M3R/inducible RGS4, carbachol calcium flux Fluo4; stronger effect = lower value. B-score at 10 µM. 310,000 tested, 0.92% active. AID 463111;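 active = B-score of the integrated calcium signal more than 4 SD below the library mean, with starting fluorescence not abnormally high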;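 note: negative B-score means reduced calcium response which marks RGS4 activation or potentiation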
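Material: M3R-expressing HEK293 line, RGS4 induced by doxycycline | Schedule: Overnight RGS4 induction, 30 min dye load 37 °C, 20 min compound RT | Measured by: Fluo4 fluorescence kinetic imaging of calcium | Read-out: Integrated calcium ratio converted to B score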
MrgX1 allo act: human MrgX1 positive allosteric modulation, primary screen. Q96LB2. MrgX1-HEK293, Fluo-4 calcium flux, FDSS; stronger effect = higher value. B-score at 10 µM. 310,000 tested, 0.63% active;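 active = plate-corrected calcium response at least 3 library SD above typical, normal starting fluorescence, not activating the receptor alone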;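 note: compound read alongside a low EC10 to EC30 dose of BAM8-22 agonist; peak minus trough fluorescence over baseline measured at the second addition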
Target sequence (Q96LB2 whole entry, looked up): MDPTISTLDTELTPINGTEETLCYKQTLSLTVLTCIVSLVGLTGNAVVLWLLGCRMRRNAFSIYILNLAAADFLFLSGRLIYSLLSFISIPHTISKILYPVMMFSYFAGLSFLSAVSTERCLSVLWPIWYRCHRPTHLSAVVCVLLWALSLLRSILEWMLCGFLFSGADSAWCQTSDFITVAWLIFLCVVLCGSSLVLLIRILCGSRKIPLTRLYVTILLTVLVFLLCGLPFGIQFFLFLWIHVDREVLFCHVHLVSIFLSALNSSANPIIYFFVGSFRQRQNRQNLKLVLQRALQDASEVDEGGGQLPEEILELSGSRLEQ
MrgX1 agonist: human MrgX1 receptor agonism, primary screen; Q96LB2; B-score at 10 µM; MrgX1-HEK293 cells, Fluo-4 calcium fluorescence, agonist mode; stronger effect = higher value; 310,000 tested, 0.44% active;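 active = calcium response B-score plate-corrected fluorescence ratio at least 3 library SD, with starting fluorescence B-score inside 5 SD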
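Test system: Stable human MrgX1 HEK293 cell line | Schedule: Overnight plating before 1 h dye loading | Read-out basis: Baseline-normalised fluorescence change ratio, B-scored | Detection: Kinetic calcium dye fluorescence, Fluo-4 NW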
MrgX1 antagonist: human MrgX1 receptor antagonism, primary screen | B-score at 10 µM | MRGX1-HEK293 calcium flux, Fluo-4, BAM8-22 antagonism; stronger effect = lower value | 310,000 tested, 1.3% active;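 active = calcium-response B-score plate-corrected more than 3 library SD below zero, starting fluorescence within 5 deviations, no agonist response on first addition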;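 note: peak minus trough fluorescence over baseline after final BAM8-22 challenge near maximal dose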
MrgX1 ant reconf: reconfirmed antagonist of human MrgX1 receptor signaling; shares compounds with MrgX1 antagonist; MrgX1-HEK293, BAM8-22 calcium flux, Fluo-4; stronger effect = lower value; remaining BAM8-22 calcium response % of control (stronger effect = lower value), % at 10 µM; 2,300 tested, 19% active; AID 602420;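 active = remaining agonist calcium response no higher than 100% minus 3 SD of agonist-only control wells, with starting fluorescence near control levels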;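 note: agonist BAM8-22 given at a near maximal EC90 to ECmax level; peak minus minimum fluorescence divided by baseline after agonist addition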
HEK293 Ca flux: MrgX1 antagonist counter-screen hit in parental HEK293 cells; AID 624111; shares compounds with MrgX1 antagonist; Fluo-4 calcium fluorescence, FDSS; fluorescence ratio F(max-min)/F0 at 10 µM; 4,000 tested, 2% active;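 active = duplicate-averaged calcium fluorescence ratio at least three times the standard deviation of buffer wells, a nonspecific response in parental cells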
HEK293 Ca counter: MrgX1 allosteric activator counter-screen hit in parental HEK293 cells; shares compounds with MrgX1 antagonist; parental HEK293 calcium flux, Fluo-4 fluorescence ratio; stronger effect = higher value; fluorescence ratio F(max-min)/F0 at 10 µM; 4,000 tested, 0.4% active; AID 624114;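 active = calcium fluorescence ratio, averaged over duplicates, at least 3 SD of the buffer-well ratio, meaning a nonspecific response in receptor-free cells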;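 note: untransfected parental HEK293 lacking MrgX1 used as counterscreen for MrgX1 allosteric activators; fluorescence change taken during the second addition on a kinetic imager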
HEK293 Ca cntr2: MrgX1 activator counter-screen hit in parental HEK293 cells. 4,000 tested, 8.7% active. AID 624115. Fluo-4 calcium fluorescence (FDSS); stronger effect = higher value. fluorescence ratio F(max-min)/F0 at 10 µM. shares compounds with MrgX1 antagonist;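 active = calcium fluorescence ratio at least three times the spread of buffer wells, meaning a non-specific response in parental cells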
Hits are given with their value; - = inactive; . = no result given.

SMILES	RGS4 inh	RGS4 act	MrgX1 allo act	MrgX1 agonist	MrgX1 antagonist	MrgX1 ant reconf	HEK293 Ca flux	HEK293 Ca counter	HEK293 Ca cntr2
CCCCN1C(=O)C(=Nc2cccc3cnccc23)c2ccccc21	-	-	-	-	-	.	.	.	.
C#CCOCCOCCOCCNc1nc(N2CCN(C(=O)[C@H](Cc3ccc(O)cc3)n3cc(CCO)nn3)CC2)nc(N2CCN(C(=O)[C@H](Cc3ccc(O)cc3)n3cc(CCO)nn3)CC2)n1	-	-	-	-	-	.	.	.	.
O=S(=O)(c1ccc2c(c1)OCCO2)N1CCC(O)(c2ccc(Cl)cc2)CC1	-	-	-	-	-	.	.	.	.
Cc1ccc2[nH]c(C(=O)N3CCOCC3)cc2c1	-	-	-	-	-	.	.	.	.
CCOC(CNC(=O)CN1C(=O)COc2ccc(S(=O)(=O)N3CCCC3)cc21)OCC	-	-	-	-	-	.	.	.	.
CCOC(=O)C1CCCN(C(=O)CS(=O)(=O)Cc2ccccc2)C1 (stereo not drawn)	-	-	-	-	-	.	.	.	.
S=c1[nH]c2cc(-c3ccccc3)ccc2o1	-	-	-	-	-	.	.	.	.
OC(CC#CCN1CCOCC1)(c1ccccc1)c1ccccc1	-	-	-	-	-	.	.	.	.
Cc1nc(CNS(=O)(=O)c2ccccc2F)cs1	-	-	-	-	-4.58	-	-	-	-
COc1ccc(CN2CCNC(=O)C2CC(=O)N(C)Cc2nonc2C)c(F)c1 (stereo not drawn)	-	-	-	-	-	.	.	.	.
C[C@@H](NC(=O)[C@@H]1Cc2ccccc2CN1)C(=O)Nc1ccc2c(c1)OCCO2	-	-	-	-	-	.	.	.	.
CC(C)c1ccc(O)c(NC(=O)c2cncc(Br)c2)c1	-	-	-	-	-7.8	-	-	-	-
CCC(=O)Nc1ccc(N/C(N)=N/c2nc(C)cc(C)n2)cc1	-	-	-	-	-	.	.	.	.
O=S(=O)(Cc1noc(-c2ccc(Cl)cc2)n1)Cc1ccco1	-	-	-	-	-	.	.	.	.
Cc1cc(C)n(CCCNC(=O)c2ccc3c(c2)NC(=O)CS3)n1	-	-	-	-	-8	-	-	-	-
Cc1cc(C)cc(N2C(=O)C3CC=CCC3C2=O)c1 (stereo not drawn)	-	-	-	-	-5.2	-	-	-	-
CNC(=O)c1oc(-c2ccccc2)nc1C	-	-	-	-	-	.	.	.	.
Cc1ccc(C)c(S(=O)(=O)N2CCN(C(=O)c3ccc(OCc4c(C)noc4C)cc3)CC2)c1	-	-	-	-	-	.	.	.	.
CCN(CC(=O)Nc1c(F)cccc1F)C(=O)COc1cccc2c1OC(C)(C)C2	-	-	-	-	-5.4	-	-	-	-
CSC1=NCCN1C(=O)c1ccc(Br)o1	-	-	-	-	-5.4	-	-	-	-
O=C(NCc1ccco1)c1cc(-c2ccccc2)nc2ccccc12	-	-	-	-	-5.31	-	-	-	-
CCOC(=O)c1ccc(-n2[nH]c(-c3ccccc3)cc2=O)cc1	-	-	-	-	-5.8	71%	-	-	-
O=C(c1ccco1)N1CCN(C(=O)N2CCCCC2)CC1	-	-	-	-	-	.	.	.	.
COc1ccc(-c2csc(NC(=O)c3ccccc3NS(=O)(=O)c3ccc(C)cc3)n2)cc1	-	-	-	-	-9	61%	-	-	-
c1ccc(Nc2ccccc2Nc2ccccn2)nc1	-	-	-	-	-4.72	78.4%	-	-	-
SMILES	RGS4 inh	RGS4 act	MrgX1 allo act	MrgX1 agonist	MrgX1 antagonist	MrgX1 ant reconf	HEK293 Ca flux	HEK293 Ca counter	HEK293 Ca cntr2
COc1ccc(-n2nnnc2S(=O)(=O)Cc2ccc(C(=O)O)cc2)cc1	-	-	-	-	-8.2	-	-	-	-
O=C(COc1ccccc1)Nc1ccc2oc(=O)ccc2c1	-	-	-	-	-	.	.	.	.
CC1(C)C2CCC13CS(=O)(=O)N[C@@H]3C2 (stereo partly drawn)	-	-	-	-	-9.4	-	-	-	-
COc1cc(CN(C)C(C)C(=O)Nc2ccc([N+](=O)[O-])cc2Cl)ccc1OC(F)F (stereo not drawn)	-	-	-	-	-21	-	-	-	-
COc1ccc(NC(=O)CN(C)C(=O)C(C)N2C(=O)c3ccccc3C2=O)cc1 (stereo not drawn)	-	-	-	-	-	.	.	.	.
COC(=O)c1cc(NC(=O)Nc2cccc(Cl)c2)ccc1Cl	-	-	-	-	-4.7	82%	-	-	-
Cc1ccccc1OCC(=O)NS(=O)(=O)c1ccc(Cl)cc1	-	-	-	-	-9.2	83%	-	-	-
Cc1cccc(C)c1NC(=O)CNC(=O)C12CC3CC(CC(O)(C3)C1)C2	-	-	-	-	-4.9	-	-	-	-
CC(C)(C)c1ccc(Cn2c(=O)cnc3ccccc32)cc1	-	-	-	-	-	.	.	.	.
O=C(NC1CCCC1)C(c1cccnc1)N(Cc1ccccc1)C(=O)c1csnn1 (stereo not drawn)	-	-	-	-	-	.	.	.	.
CC(C)(C)NS(=O)(=O)c1ccc(CCC(=O)Nc2ccc3c(c2)OCCO3)cc1	-	-	-	-	-4.74	-	-	-	-
COc1ccc(NC(=O)c2ccc(Cl)c(S(=O)(=O)N3CCc4ccccc4C3)c2)cn1	-	-	-	-	-5.5	38%	-	-	-
COC(=O)c1c(C)oc(C)c(C(=O)OC)c1=O	-	-	-	-	-7	-	-	-	-
Cc1ccsc1-c1nc(CSCC(=O)NCc2ccc3c(c2)OCO3)c(C)o1	-	-	-	-	-4.83	-	-	-	50.8
COC1OC(COC(=O)c2ccccc2)C(OC(=O)c2ccccc2)C1OC(=O)c1ccccc1 (stereo not drawn)	-	-	-	-	-5.5	-	-	-	-
CCOc1ccccc1N(C)C(=O)c1ccc2c(=O)n3c(nc2c1)CCCCC3	-	-	-	-	-	.	.	.	.
Oc1c(Cl)cc(Cl)cc1/C=C/c1ccc2cccc(O)c2n1	-	-	-	-	-7.7	-	-	-	-
COCCCNC(=O)c1cccc(NC(=O)c2ccccc2)c1	-	-	-	-	-5.6	83%	-	-	-
CC(C)C(OC(=O)CN1C(=O)c2ccccc2C1=O)C(=O)NC1CCCCC1 (stereo not drawn)	-	-	-	-	-	.	.	.	.
COc1ccccc1C(=O)N1CCN(CCc2ccccc2)CC1	-	-	-	-	-5.38	-	-	-	-
COc1ccccc1C1CCN(C(=O)c2cccc([N+](=O)[O-])c2)CC1	-	-	-	-	-	.	.	.	.
CC(NS(=O)(=O)c1ccc(N)cc1)C1CC2CCC1C2 (stereo not drawn)	-	-	-	-	-	.	.	.	.

Screening data from PubChem.
